{"source": "ChEMBL document CHEMBL1914308", "about": "“N-fused imidazoles as novel anticancer agents that inhibit catalytic activity of topoisomerase IIα and induce apoptosis in G1/S phase” (J Med Chem, 2011)", "key": {"MCF7": {"system": "MCF7", "assay": "Cytotoxicity against human MCF7 cells assessed as cell survival at 15 uM after 48 hrs by MTT assay", "format": "functional", "conditions": "MCF7, 48 h, read-out: Activity", "how_it_was_run": "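MTT survival of MCF 7 breast cancer cells, with MCF 10A as normal comparator; 48 h exposure. MCF 7 in DMEM with 10% FBS; MCF 10A in DMEM/F-12 with 10% FBS plus hydrocortisone, cholera toxin, insulin, EGF and L-glutamine. Mean ± SD of three independent experiments.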"}, "HEK293 [1]": {"system": "HEK293", "assay": "Cytotoxicity against human HEK293 cells assessed as cell survival at 12 uM after 48 hrs by MTT assay", "format": "functional", "conditions": "HEK293, 48 h, read-out: Activity", "how_it_was_run": "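MTT survival of HEK 293 and Vero cells after 48 h with compound at graded concentrations. DMEM, 10% FBS, 37 °C, 5% CO2; dilutions in DMEM from 100 mM DMSO stock, added at 60–70% confluence. Mean ± SD of three independent experiments.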"}, "HEK293 [2]": {"system": "HEK293", "assay": "Induction of cell cycle arrest in human HEK293 cells assessed as accumulation at G2/M phase at 25 uM after 48 hrs by propidium iodide staining-based FACS analysis (reference value: 7.5 +/- 1.0%)", "format": "functional"}, "HEK293 [3]": {"system": "HEK293", "assay": "Induction of cell cycle arrest in human HEK293 cells assessed as accumulation at S phase at 15 uM after 48 hrs by propidium iodide staining-based FACS analysis (reference value: 16.91 +/- 1.0%)", "format": "functional"}, "HEK293 [4]": {"system": "HEK293", "assay": "Induction of cell cycle arrest in human HEK293 cells assessed as accumulation at sub-G0 phase after 48 hrs by propidium iodide staining-based FACS analysis", "format": "functional"}, "HEK293 [5]": {"system": "HEK293", "assay": "Induction of apoptosis in human HEK293 cells assessed as increase in PARP cleavage product at 15 to 25 uM after 48 hrs by Western blot analysis", "format": "functional, cell-based", "how_it_was_run": "(§1)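 Whole-cell extracts from HEK 293 cells after 48 h at graded concentrations, Western blotted for caspase-3, Bax, Bcl-XL and PARP (cleaved 86 kDa fragment); β-actin as loading control.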"}, "HEK293 [6]": {"system": "HEK293", "assay": "Induction of apoptosis in human HEK293 cells assessed as increase in caspase 3 expression at 15 to 25 uM after 48 hrs by Western blot analysis", "format": "functional, cell-based", "how_it_was_run": "as §1"}, "[7]": {"molecular_target": "T1, DNA topoisomerase 2-alpha (Homo sapiens, UniProt P11388)", "T1 sequence (P11388 whole entry)": "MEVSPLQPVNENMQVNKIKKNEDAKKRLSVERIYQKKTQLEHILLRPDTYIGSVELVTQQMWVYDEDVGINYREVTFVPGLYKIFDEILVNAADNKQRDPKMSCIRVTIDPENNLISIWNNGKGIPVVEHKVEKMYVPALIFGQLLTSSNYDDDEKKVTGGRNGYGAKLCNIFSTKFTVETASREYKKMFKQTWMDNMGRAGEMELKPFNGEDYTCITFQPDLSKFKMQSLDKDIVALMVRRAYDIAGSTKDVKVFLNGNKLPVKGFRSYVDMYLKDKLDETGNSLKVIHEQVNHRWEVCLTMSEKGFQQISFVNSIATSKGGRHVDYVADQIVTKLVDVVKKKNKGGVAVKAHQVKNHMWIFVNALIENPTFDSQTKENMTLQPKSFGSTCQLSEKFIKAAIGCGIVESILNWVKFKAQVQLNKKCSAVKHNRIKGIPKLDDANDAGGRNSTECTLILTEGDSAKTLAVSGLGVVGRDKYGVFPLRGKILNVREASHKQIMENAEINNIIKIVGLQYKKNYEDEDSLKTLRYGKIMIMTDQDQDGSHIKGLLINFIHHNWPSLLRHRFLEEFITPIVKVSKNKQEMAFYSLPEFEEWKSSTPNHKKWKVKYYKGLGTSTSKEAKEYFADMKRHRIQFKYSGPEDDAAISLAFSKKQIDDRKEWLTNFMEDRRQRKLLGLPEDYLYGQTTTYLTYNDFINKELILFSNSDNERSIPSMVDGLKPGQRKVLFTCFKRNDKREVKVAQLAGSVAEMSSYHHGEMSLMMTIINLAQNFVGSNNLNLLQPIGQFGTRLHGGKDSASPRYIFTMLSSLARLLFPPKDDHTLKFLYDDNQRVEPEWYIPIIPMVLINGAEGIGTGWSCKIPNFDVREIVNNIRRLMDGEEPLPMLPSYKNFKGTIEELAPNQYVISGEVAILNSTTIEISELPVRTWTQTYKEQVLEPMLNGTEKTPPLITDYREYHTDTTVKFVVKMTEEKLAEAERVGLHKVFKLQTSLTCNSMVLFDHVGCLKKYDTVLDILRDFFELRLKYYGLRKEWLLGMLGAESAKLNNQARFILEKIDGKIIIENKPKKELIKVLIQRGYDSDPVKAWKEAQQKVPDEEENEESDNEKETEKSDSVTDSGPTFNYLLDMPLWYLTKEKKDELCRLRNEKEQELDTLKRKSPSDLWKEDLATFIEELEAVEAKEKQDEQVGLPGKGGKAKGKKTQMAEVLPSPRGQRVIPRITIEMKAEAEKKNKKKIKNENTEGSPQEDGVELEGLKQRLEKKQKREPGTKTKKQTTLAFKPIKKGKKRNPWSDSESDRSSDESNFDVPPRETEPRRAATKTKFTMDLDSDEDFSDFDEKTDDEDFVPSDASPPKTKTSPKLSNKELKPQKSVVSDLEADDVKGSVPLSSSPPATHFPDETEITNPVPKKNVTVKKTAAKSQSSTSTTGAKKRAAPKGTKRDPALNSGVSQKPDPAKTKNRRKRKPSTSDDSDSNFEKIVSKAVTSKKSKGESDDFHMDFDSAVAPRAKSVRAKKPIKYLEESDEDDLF", "assay": "Inhibition of etoposide poisoning activity against human recombinant DNA topoisomerase 2alpha assessed as enhancement of in relaxation of supercoiled plasmid pBR322 DNA at 200 uM after 30 mins by agarose gel electrophoresis"}, "[8]": {"molecular_target": "T1, DNA topoisomerase 2-alpha", "assay": "Inhibition of human topoisomerase 2 alpha-mediated decatenation of kDNA at 100 uM by agarose gel electrophoresis", "how_it_was_run": "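150 ng kDNA with 2–4 units purified human topo II and 100 μM compound in DMSO, buffer 0.5 M Tris-HCl pH 8, NaCl, MgCl2, DTT, BSA with ATP (stock buffer concentrations), 20 μL, 37 °C 30 min. Stopped with SDS, proteinase K 37 °C 15 min; 1% agarose in TAE with 0.5 μg/mL EtBr; bands quantified by densitometry; etoposide 100 μM as reference.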"}, "HEK293 [9]": {"system": "HEK293", "assay": "Induction of apoptosis in human HEK293 cells assessed as apoptotic cells at 25 uM after 48 hrs by propidium iodide staining-based FACS analysis (reference value: 4.88 +/- 0.8%)", "format": "functional"}, "HEK293 [10]": {"system": "HEK293", "assay": "Induction of apoptosis in human HEK293 cells assessed as apoptotic cells at 15 uM after 48 hrs by propidium iodide staining-based FACS analysis (reference value: 4.88 +/- 0.8%)", "format": "functional"}, "HEK293 [11]": {"system": "HEK293", "assay": "Antimigratory activity against human HEK293 cells at 25 uM after 24 hrs by wound healing assay", "format": "functional, cell-based", "how_it_was_run": "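Wound healing in HEK 293 monolayer: scratch made with sterile micro tip, cells then cultured with or without 25 μM compound; gap closure followed over time to 24 h. Best of three independent experiments shown.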"}, "HEK293 [12]": {"system": "HEK293", "assay": "Anticlonogenic activity against human HEK293 cells assessed as inhibition of colony formation of cells at 25 uM after 48 hrs by crystal violet staining", "format": "functional, cell-based"}, "Vero": {"system": "Vero", "assay": "Cytotoxicity activity against african green monkey Vero assessed as cell survival at 12 uM after 48 hrs by MTT assay", "format": "cell-based", "conditions": "chlorocebus sabaeus"}, "HEK293 [13]": {"system": "HEK293", "assay": "Cytotoxicity against human HEK293 cells assessed as cell survival after 48 hrs by MTT assay", "format": "functional", "conditions": "HEK293, 48 h, read-out: LC50 (the source's name)", "how_it_was_run": "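HEK 293 cells were cultured in DMEM with 10% FBS and antibiotics at 37 °C in 5% CO₂. At 60–70% confluence they were treated for 48 h with various concentrations, diluted in DMEM from 100 mM DMSO stocks. Survival was read by MTT. LC₅₀ is the concentration killing 50% of cells. Data are mean ± SD of three independent experiments.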"}, "[14]": {"assay": "Anticlonogenic activity against african green monkey Vero after 48 hrs by crystal violet staining", "format": "ADME, cell-based", "conditions": "chlorocebus sabaeus, Vero cells; read-out: LC50", "how_it_was_run": "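HEK 293 and Vero cells were grown in DMEM with 10% FBS and 1% penicillin/streptomycin at 37 °C in 5% CO₂. At 60–70% confluence they were exposed for 48 h to a range of concentrations, diluted in DMEM from 100 mM DMSO stocks. Colony survival is expressed as %. Values are mean ± SD of three independent experiments; LC₅₀ is the concentration killing half the cells.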"}, "HEK293 [15]": {"system": "HEK293", "assay": "Anticlonogenic activity against human HEK293 cells assessed as inhibition of colony formation of cells at 20 to 100 uM after 48 hrs by crystal violet staining", "format": "functional, cell-based", "how_it_was_run": "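Clonogenic survival in HEK 293 and Vero cells, 48 h exposure at graded concentrations; % survival plotted; mean ± SD of three independent experiments. Cells grown in DMEM with 10% FBS and 1% antibiotic at 37 °C, 5% CO2; compound diluted from 100 mM DMSO stock into DMEM, added at 60–70% confluence.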"}, "[16]": {"molecular_target": "T1, DNA topoisomerase 2-alpha", "assay": "Inhibition of topoisomerase 2 alpha-mediated DNA relaxation activity in human HEK293 cells assessed as increase in supercoiled DNA at 35 uM after 3 to 4 hrs by agarose gel electrophoresis in presence of 20 to 250 mM ATP", "format": "cell-based"}, "[17]": {"molecular_target": "T1, DNA topoisomerase 2-alpha", "assay": "Inhibition of human topoisomerase 2 alpha-mediated unwinding of supercoiled DNA assessed as DNA intercalation at 100 uM by agarose gel electrophoresis", "how_it_was_run": "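250 ng negatively supercoiled E. coli plasmid incubated 20 min at 37 °C with 1 μg/mL ethidium bromide (intercalator control), 100 μM etoposide or test compound; run on 1% agarose in TAE without EtBr, then post-stained with 0.5 μg/mL EtBr; mobility retardation scored.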"}, "[18]": {"molecular_target": "T1, DNA topoisomerase 2-alpha", "assay": "Inhibition of human topoisomerase 2 alpha-mediated decatenation of kDNA by agarose gel electrophoresis", "how_it_was_run": "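kDNA decatenation by hTopoIIα run at 10 to 100 μM compound under the standard decatenation conditions (37 °C, 30 min, agarose gel, densitometry); IC50 taken from the concentration–inhibition plot.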"}}, "note": "The source made the active and inactive calls. No cut-off for these calls is given here.", "data": [{"smiles": "CC(C)(C)Nc1c(-c2ccc(C(=O)O)cc2)nc2ccccn12", "values": [{"measurement": "viability at 15 µM", "setting": "MCF7", "value": 50, "unit": "%"}, {"measurement": "viability at 12 µM", "setting": "HEK293 [1]", "value": "> 50", "unit": "%"}, {"measurement": "Activity", "setting": "HEK293 [2]", "value": 8.93, "unit": "%"}, {"measurement": "Activity", "setting": "HEK293 [3]", "value": 13.92, "unit": "%"}, {"measurement": "Activity", "setting": "HEK293 [4]", "value": "Dose-dependent effect"}, {"measurement": "Activity", "setting": "HEK293 [5]", "value": "Active"}, {"measurement": "Activity", "setting": "HEK293 [6]", "value": "Active"}, {"measurement": "inhibition", "setting": "[7]", "value": "inactive"}, {"measurement": "inhibition", "setting": "[8]", "value": "Active"}, {"measurement": "Activity", "setting": "HEK293 [9]", "value": 27.46, "unit": "%"}, {"measurement": "Activity", "setting": "HEK293 [10]", "value": 24.61, "unit": "%"}, {"measurement": "Activity", "setting": "HEK293 [11]", "value": "Active"}, {"measurement": "Activity", "setting": "HEK293 [12]", "value": "Active"}, {"measurement": "Activity", "setting": "Vero", "value": "Non-toxic"}, {"measurement": "CC50", "setting": "HEK293 [13]", "value": 12, "unit": "µM"}, {"measurement": "CC50 at 48 h", "setting": "[14]", "value": 98, "unit": "µM"}, {"measurement": "inhibition", "setting": "HEK293 [15]", "value": "Dose-dependent effect"}, {"measurement": "inhibition", "setting": "[16]", "value": "inactive"}, {"measurement": "inhibition", "setting": "[17]", "value": "inactive"}, {"measurement": "IC50", "setting": "[18]", "value": 52.7, "unit": "µM"}]}]}
